Data reported in PMC12799544 (Molecular Pharmacology, 2025).
Where “and” joins values, the source holds several entries; their conditions need not be identical. Equal entries are not always repeated.

Legend:
RyR2 [1] = conditions: cited from earlier work
RyR2 [2] = target: RyR2 (Mus musculus, UniProt E9Q401); assay: Ca spark assay in permeabilized ventricular cardiomyocytes; type: cell-based, C57BL/6J mice; conditions: for Concentration dependence of Ca spark frequency: increasing concentrations
In short: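 Mouse ventricular myocytes (C57BL/6J, 12–18 weeks, both sexes) attached 10 min on laminin at room temperature, saponin-permeabilized (40 μg/mL, 40 s), then bathed 15 min in pH 7.2 internal solution (5 mM MgATP, 0.5 mM EGTA, 0.12 mM CaCl2, Fluo-4) with 0.1% DMSO or test compound. Confocal x-t sparks in brick-shaped cells; caffeine used as reference activator. Hierarchical mixed-effects statistics; 4-parameter concentration-response fit.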

RyR2 [3] = target: T1, RyR2 (Sus scrofa, UniProt A0A5G2R1W3); assay: [3H]-ryanodine ligand binding assay, cardiac SR membrane; parameters: species or system porcine
T1 sequence (A0A5G2R1W3 20-4900): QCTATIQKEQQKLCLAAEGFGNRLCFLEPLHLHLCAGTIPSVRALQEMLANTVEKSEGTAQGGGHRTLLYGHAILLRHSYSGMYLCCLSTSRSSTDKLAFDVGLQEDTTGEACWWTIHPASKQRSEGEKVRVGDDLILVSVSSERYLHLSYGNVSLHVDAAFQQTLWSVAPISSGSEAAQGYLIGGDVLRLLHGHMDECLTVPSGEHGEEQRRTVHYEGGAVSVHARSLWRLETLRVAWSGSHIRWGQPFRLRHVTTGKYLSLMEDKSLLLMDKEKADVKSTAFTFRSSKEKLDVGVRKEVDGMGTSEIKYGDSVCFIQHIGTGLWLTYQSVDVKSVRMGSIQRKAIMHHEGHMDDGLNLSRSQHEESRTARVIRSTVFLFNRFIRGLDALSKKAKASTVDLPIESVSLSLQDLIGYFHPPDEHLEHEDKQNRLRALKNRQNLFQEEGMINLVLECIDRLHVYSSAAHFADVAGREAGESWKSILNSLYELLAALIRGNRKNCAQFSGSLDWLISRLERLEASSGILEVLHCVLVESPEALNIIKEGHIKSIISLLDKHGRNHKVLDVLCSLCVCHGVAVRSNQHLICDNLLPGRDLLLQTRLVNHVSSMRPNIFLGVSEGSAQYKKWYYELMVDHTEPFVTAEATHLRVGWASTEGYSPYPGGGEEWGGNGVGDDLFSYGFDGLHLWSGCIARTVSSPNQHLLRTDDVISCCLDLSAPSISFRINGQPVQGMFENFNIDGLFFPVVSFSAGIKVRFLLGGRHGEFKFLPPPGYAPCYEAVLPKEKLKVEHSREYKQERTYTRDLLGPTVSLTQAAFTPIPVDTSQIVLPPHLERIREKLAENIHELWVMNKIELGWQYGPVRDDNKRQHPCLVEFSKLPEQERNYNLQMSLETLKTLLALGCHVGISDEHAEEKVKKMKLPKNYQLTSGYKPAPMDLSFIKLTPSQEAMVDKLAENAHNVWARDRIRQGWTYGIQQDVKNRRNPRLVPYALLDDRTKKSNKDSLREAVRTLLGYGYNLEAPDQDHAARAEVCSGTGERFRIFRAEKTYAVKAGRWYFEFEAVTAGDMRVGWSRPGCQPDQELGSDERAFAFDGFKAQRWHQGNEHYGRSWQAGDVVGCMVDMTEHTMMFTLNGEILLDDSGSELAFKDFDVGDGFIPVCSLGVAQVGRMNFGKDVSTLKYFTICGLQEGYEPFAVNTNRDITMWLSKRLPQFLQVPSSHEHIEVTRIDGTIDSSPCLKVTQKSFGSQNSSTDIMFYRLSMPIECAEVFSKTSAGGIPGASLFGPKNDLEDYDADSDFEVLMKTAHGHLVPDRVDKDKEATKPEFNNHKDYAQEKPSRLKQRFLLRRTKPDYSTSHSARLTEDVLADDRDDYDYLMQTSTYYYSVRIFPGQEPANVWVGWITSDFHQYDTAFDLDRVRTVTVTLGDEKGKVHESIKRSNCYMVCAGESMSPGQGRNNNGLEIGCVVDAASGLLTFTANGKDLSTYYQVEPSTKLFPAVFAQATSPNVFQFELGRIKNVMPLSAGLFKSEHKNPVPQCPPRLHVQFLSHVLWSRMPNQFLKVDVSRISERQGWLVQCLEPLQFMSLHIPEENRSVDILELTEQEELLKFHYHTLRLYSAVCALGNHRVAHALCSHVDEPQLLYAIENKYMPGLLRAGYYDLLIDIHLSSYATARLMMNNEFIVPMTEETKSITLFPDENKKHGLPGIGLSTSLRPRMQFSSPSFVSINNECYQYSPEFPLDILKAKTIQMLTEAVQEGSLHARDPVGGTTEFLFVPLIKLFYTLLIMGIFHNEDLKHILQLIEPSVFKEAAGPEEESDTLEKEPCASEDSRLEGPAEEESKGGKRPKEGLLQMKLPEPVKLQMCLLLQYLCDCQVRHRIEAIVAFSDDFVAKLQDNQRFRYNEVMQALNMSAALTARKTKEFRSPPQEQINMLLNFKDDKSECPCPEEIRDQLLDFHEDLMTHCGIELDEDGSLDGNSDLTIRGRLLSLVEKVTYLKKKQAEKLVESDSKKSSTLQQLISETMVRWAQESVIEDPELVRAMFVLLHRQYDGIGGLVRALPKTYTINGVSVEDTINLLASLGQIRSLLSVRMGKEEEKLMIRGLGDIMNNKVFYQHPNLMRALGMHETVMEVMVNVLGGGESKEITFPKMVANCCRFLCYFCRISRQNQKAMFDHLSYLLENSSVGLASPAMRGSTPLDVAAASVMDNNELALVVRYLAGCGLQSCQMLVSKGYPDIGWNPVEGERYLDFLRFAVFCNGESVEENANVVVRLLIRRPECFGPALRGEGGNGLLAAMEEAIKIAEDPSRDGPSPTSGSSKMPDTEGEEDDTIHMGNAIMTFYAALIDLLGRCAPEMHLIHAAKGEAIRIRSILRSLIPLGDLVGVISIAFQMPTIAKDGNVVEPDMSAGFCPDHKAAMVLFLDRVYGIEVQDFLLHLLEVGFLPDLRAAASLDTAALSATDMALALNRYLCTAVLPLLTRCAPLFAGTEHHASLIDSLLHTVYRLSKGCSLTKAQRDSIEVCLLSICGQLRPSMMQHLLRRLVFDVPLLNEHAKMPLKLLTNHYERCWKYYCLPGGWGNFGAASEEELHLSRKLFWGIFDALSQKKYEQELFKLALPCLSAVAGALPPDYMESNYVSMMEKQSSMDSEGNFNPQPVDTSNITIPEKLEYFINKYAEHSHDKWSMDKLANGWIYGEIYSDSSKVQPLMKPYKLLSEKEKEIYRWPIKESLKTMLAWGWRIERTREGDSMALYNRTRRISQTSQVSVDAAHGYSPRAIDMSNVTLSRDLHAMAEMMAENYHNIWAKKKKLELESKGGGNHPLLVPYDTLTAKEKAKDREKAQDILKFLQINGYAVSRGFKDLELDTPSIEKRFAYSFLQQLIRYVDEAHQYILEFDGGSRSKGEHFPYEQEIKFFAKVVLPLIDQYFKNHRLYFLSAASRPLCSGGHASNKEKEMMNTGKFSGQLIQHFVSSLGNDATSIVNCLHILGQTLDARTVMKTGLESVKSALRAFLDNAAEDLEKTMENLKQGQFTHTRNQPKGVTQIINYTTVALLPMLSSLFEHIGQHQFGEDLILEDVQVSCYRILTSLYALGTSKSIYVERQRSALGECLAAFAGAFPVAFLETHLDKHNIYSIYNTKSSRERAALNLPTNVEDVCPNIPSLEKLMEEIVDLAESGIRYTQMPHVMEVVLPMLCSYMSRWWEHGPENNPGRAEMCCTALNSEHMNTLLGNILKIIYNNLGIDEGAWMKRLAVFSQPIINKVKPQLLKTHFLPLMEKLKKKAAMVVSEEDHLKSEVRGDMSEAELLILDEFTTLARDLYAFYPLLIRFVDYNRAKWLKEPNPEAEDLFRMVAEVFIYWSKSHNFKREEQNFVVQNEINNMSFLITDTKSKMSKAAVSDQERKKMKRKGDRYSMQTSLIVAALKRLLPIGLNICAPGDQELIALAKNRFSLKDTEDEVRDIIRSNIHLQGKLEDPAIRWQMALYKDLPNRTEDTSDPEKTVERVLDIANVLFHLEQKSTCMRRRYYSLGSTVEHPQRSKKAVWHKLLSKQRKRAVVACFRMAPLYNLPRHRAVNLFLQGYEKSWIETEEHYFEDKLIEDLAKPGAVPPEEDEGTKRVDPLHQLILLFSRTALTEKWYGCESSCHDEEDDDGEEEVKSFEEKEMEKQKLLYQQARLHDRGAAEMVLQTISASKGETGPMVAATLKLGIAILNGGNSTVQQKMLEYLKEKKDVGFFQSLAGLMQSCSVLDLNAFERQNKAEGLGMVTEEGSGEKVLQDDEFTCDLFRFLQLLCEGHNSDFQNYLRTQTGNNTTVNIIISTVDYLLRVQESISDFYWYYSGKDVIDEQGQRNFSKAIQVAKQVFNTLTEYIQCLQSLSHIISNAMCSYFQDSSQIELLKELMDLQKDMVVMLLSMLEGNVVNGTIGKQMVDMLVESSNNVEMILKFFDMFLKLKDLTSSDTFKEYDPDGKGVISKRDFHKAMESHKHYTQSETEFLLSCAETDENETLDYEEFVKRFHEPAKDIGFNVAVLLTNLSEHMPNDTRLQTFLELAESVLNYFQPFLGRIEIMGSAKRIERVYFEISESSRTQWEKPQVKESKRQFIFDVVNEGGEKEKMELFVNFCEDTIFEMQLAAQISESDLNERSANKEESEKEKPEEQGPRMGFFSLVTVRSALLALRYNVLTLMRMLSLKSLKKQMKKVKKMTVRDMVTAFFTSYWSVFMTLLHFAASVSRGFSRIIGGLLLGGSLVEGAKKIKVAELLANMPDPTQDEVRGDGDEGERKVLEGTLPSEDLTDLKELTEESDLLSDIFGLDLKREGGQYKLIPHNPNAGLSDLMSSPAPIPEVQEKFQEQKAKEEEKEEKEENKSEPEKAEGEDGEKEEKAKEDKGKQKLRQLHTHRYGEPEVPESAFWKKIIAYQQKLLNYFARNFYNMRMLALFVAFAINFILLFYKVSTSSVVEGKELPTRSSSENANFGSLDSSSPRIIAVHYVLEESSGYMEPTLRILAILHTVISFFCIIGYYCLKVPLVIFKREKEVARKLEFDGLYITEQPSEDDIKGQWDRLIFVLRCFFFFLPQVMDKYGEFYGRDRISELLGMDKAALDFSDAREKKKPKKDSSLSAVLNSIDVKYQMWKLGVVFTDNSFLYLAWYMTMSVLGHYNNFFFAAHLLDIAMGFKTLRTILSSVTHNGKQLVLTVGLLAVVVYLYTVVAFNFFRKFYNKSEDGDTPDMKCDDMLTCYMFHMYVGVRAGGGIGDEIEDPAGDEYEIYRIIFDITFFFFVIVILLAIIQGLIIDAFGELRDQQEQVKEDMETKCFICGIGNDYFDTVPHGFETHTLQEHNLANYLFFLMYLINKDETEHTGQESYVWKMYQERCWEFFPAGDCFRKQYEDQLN
In short: (§1)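 Porcine cardiac SR (3 mg/mL) was incubated 3 h at 37 °C with 7.5 nM [3H]-ryanodine and compound in 20 mM PIPES pH 7.0, 150 mM KCl, 5 mM ATP, 0.1 μM calmodulin and 0.1 μM free Ca (1 mM EGTA). Nonspecific binding used 15 μM cold ryanodine; maximal binding used 5 mM AMP-PNP plus 20 mM caffeine. Bound label was counted by filtration and scintillation, normalized to vehicle; 4-parameter fit.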

[4] = Caco-2 bidirectional permeability assay; type: in vitro ADME, human; conditions: human, Caco-2, pH 7.4
In short: (§2)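 Caco-2 monolayers (passages 55–65) grown 21 days on 0.4 μm Transwell inserts and used only above 1000 Ω·cm2 TEER. Compound at 10 μM in HBSS (<1% DMSO) was dosed apically or basally. Samples at 0 and 2 h were analyzed by LC-MS for Papp, efflux ratio and recovery. Integrity was checked afterwards by lucifer yellow flux (≤0.5%).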

Caco-2 cell monolayer = assay: Caco-2 bidirectional permeability assay; type: in vitro ADME, human; conditions: recovery
In short: as §2

RyR1 [5] = target: T2, RyR1 (Sus scrofa, UniProt P16960); assay: [3H]-ryanodine ligand binding assay, skeletal SR membrane; parameters: species or system porcine
In short: as §1, with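 “skeletal” for “cardiac”, “(1” for “(3”, “10” for “7.5”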

RyR2 [6] = target: T1, RyR2; assay: RyR2 single-channel recording in artificial lipid bilayers; type: biochemical, porcine
In short: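 Porcine cardiac SR vesicles were fused into PE:PS:PC (5:3:2) bilayers with symmetric 250 mM Cs+ and TES pH 7.4. The cis side held 0.1 μM free Ca (CaCl2/BAPTA) plus 2 mM ATP, at 23 ± 2 °C and +40 mV. Compound (0.01–10 or 1–100 μM) was added cis with DMSO <0.1%. Po came from 30–60 s at a 50% threshold, relative to vehicle on the same channel. Dwell times were fitted with 2 exponentials; 4-parameter fit.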

RyR1 [7] = target: T2, RyR1; assay: RyR1 single-channel recording in artificial lipid bilayers; type: biochemical, porcine
In short: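 Porcine longissimus dorsi SR vesicles were fused into PE:PS:PC (5:3:2) bilayers with symmetric 250 mM Cs+ and TES pH 7.4. The cis side held 0.1 μM free Ca (CaCl2/BAPTA) plus 2 mM ATP, at 23 ± 2 °C. Compound was added cis by aliquot or local perfusion, DMSO <0.1%. Po came from 30–60 s recordings, 50% amplitude threshold, 1 kHz filter. Nonlinear 4-parameter concentration-response fit.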

[8] = Parallel artificial membrane permeability assay; type: in vitro ADME
In short: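 Donor compound at 500 μM in PBS pH 7.4 with TPGS, across hydrophobic membranes pretreated with 1% lecithin in n-dodecane, into PBS acceptor. Incubated 14–18 h at room temperature in a humidified chamber. Donor and acceptor were quantified by LC-MS; Papp, percent recovery and percent diffusion came from ratio formulas.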

## O=C1CN(/N=C/c2ccc(-c3ccc([N+](=O)[O-])cc3)o2)C(O)=N1 [dantrolene]
RyR2 [1]
  Maximal inhibition of RyR2: ~50%

## Cn1c(=O)c2c(ncn2C)n(C)c1=O [caffeine, reference compound]
RyR2 [2]; 1 mM caffeine
  Ca spark duration with caffeine: many long-lasting sparks
RyR2 [2]
  Concentration dependence of Ca spark frequency: dose-dependent response

## CCCCC[C@@H]1OC(=O)[C@@H](C)N(C)C(=O)[C@H](CCCCC)OC(=O)[C@@H](C)N(C)C(=O)[C@H](CC(=O)O)OC(=O)[C@@H](C)N(C)C(=O)[C@H](CCCCC)OC(=O)[C@@H](C)N(C)C1=O [activert, 2-((2S,5R,8S,11R,14S,17R,20S,23R)-4,5,10,11,16,17,22,23-Octamethyl-3,6,9,12,15,18,21,24-octaoxo-8,14,20-tripentyl-1,7,13,19-tetraoxa-4,10,16,22-tetraazacyclotetracosan-2-yl)acetic acid]
RyR2 [3]
  EC50: ~46 µM
RyR2 [3]; read-out: Emax, increase of [3H]-ryanodine binding to RyR2 normalized to vehicle
  Emax: ~29%
[4]
  Papp A→B at 2 h, 10 µM: 0.4 ×10⁻⁶ cm/s
  Papp B→A at 2 h, 10 µM: 1.1 ×10⁻⁶ cm/s
  Papp at 2 h, 10 µM: < 1 ×10⁻⁶ cm/s
  efflux ratio at 2 h, 10 µM: 2.73
Caco-2 cell monolayer; apical-to-basal
  %R (A-B): 101%
Caco-2 cell monolayer; basal-to-apical
  %R (B-A): 80%
RyR2 [2]; 25 μM
  Average duration of the Ca spark: modestly increased
  Overall RyR2-mediated SR Ca leak: elevated
  Reduction of SR Ca load (amplitude of caffeine-induced Ca transient): ~10%
  Size (amplitude or width) of the average Ca spark: without changes
RyR2 [2]; 25 μM, 15 min, permeabilized cardiomyocytes
  Ca spark frequency versus vehicle: increase
RyR2 [2]; 100 μM activert
  Distribution of Ca spark duration compared with DMSO control: prolonged
RyR2 [2]
  Concentration dependence of Ca spark frequency: dose-dependent increase
RyR1 [5]
  EC50: ~9 µM
RyR1 [5]; read-out: Emax, increase of [3H]-ryanodine binding to RyR1 normalized to vehicle
  Emax: ~17%
RyR2 [6]
  IC50: ~32.2 µM
RyR2 [6]; EC50, activation of RyR2 single-channel Po, pCa 7, 2 mM ATP, +40 mV, 95% CI 1.4–63.1 μM
  EC50: ~30 µM and ~32.2 µM
RyR2 [6]; activert ≥50 μM versus vehicle
  Mean closed duration: decreased
  Mean open duration: without altering
RyR2 [6]; compared with ent-verticilide
  Potency on RyR2 compared with ent-verticilide (fold less potent): ~100 fold
RyR2 [6]; read-out: Emax, partial activation of RyR2 single-channel Po
  Emax: ~34%
RyR1 [7]
  EC50: ~10.5 µM
RyR1 [7]; read-out: Emax, increase of RyR1 single-channel Po
  Emax: ~14.4%
[8]; PAMPA
  % Diffusion: 7%
[8]; PAMPA recovery
  %R: 92%
[8]; PAMPA, pH 7.4, Permeability (experimental permeability rate)
  Papp at 500 µM: < 2 ×10⁻⁶ cm/s
